# Values without a mark were called inactive. Records with an inconclusive call do not appear. Active and inactive are the calls of the source.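 How the source made its calls, unless noted: active means cell viability at or below a set limit in both duplicate runs, the limit being the all-compound median minus 4 SD (cut at about 23% in these data, passing the limit was not always enough); inconclusive means no clear call, values can overlap the other calls; inactive means the rest.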
# Tests used:
# [1] = S. cerevisiae growth inhibition in permissive medium (OD615), pilot counter-assay for S. cerevisiae lifespan shortening project, permissive growth control (AID 705;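 active means growth inhibition above 25% in both replicates, a cutoff set 3 SD above the mean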); conditions: OD615, 24 h, at 10 µM, hits give high values
# Summary of the method: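 Material: engineered DeaD yeast; Compound: one dose 10 µM, DMSO 0.25% final; Detection: absorbance (optical density) at 615 nm; Buffer or medium: permissive raffinose/galactose medium; Timing: 24 h exposure, 30 °C.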
# [2] = S. cerevisiae growth inhibition in restrictive medium, OD615, pilot screen, restrictive growth control, yeast lifespan reduction project (AID 706;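 active means growth inhibition above a set limit, 3 SD over mean compound inhibition, in both replicates, cut at about 43% in these data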;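 further: modified DeaD lifespan yeast strain shifted to restrictive glucose medium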); conditions: OD615, 48 h, at 10 µM, hits give high values
# Summary of the method: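 Buffer or medium: restrictive glucose medium (CSMM-D); test system: modified S. cerevisiae; doses: single dose of 10 µM compound final, 0.25% DMSO; schedule: 48 h compound exposure at 30 °C; detection: absorbance (optical density) measured at 615 nm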
# [3] = doxorubicin toxicity protection in MRP-1 cells – H69AR cells, CellTiter-Glo, duplicate, MRP-1 activator project, pilot screen (AID 807;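 active means viability increase at or above a cutoff of the median across tested compounds plus 3 SD, cut at about 8.5% in these data, passing the limit was not always enough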;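 further: compound pretreatment 18-22 h then 72 h combined with doxorubicin; 0% = doxorubicin alone and 100% = vehicle without doxorubicin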); conditions: H69AR viability with doxorubicin, CellTiter-Glo luminescence; at 10 µM; hits give high values
# [4] = viability of HCT116 without oncogenic beta-catenin – human colon tumor cells, pilot screen (AID 823); conditions: HCT116 beta-catenin knockout viability, CellTiter-Glo, 60 h; at 10 µM; hits give low values;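 further: 0% = wells killed by 20 µM Hyamine and 100% = untreated DMSO cell wells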
# [5] = viability of PTEN-null HCT116 cells – cell-based, HCT116 clonal line, CellTiter-Glo, pilot screen (AID 824;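 active means viability at or below 27.92% in each of two runs, the all-compound median minus 4 SD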;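 further: 0% = 20 µM Hyamine control and 100% = vehicle cell control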); conditions: HCT116 PTEN-deleted viability, 60 h, at 10 µM, hits give low values
# [6] = RAM pathway blockade in budding yeast – dse1pr::URA3 reporter, 5-FOA selection, pilot screen (AID 869;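 active means inhibition over a set limit, the all-compound mean plus 3 SD, in both replicate runs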;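 further: 0% = DMSO wells with no growth and 100% = 10 µM 1-NA-PP1 with full growth; RAM network block rescues cells from 5-FOA so hits raise OD615 growth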); conditions: S. cerevisiae dse1pr::URA3 5-FOA growth, OD615, 2 d; at 10 µM; hits give high values; strain carries analog-sensitive mutant Cbk1 kinase
# [7] = RAM signaling pathway blockade in yeast – S. cerevisiae, Pdr1DBD-CYC8 efflux-inhibited sensitized strain, primary screen (AID 1298;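 active means RAM network inhibition above 8.4% in each of two replicates, 3 SD over the compound average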;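 further: 0% = DMSO untreated cells without growth and 100% = 10 µM 1-NA-PP1 full growth; higher means more yeast growth rescued from 5-FOA killing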); conditions: S. cerevisiae cbk1-as DSE1-URA3 strain, 5-FOA growth OD615, 2 d; at 50 µM; hits give high values
Structure (SMILES),growth inhibition [1] [%],growth inhibition [2],viability increase [3] [%],viability [4] [%],viability [5] [%],inhibition [6] [%],RAM network inhibition [7] [%]
CCOC(=O)c1c(CN(CC)CC)oc2cc(Br)c(O)cc12,-0.115,0.915%,-3.81,78.2,81.6,-0.04,3.43
O=C(c1ccccc1)N1CCN(c2ccc(NCc3ccc4c(c3)OCO4)cc2)CC1,-15.1,-14.4%,-3.84,64.7,75.8,1.77,6.1
COCc1cc(C)nc(N2CCN(c3ccccc3)CC2)c1C#N,-15.6,-7.64%,0.13,86.3,81.9,2.28,6.31
COc1cccc(C(=O)NCCn2ccc3ccccc32)c1,-0.9,-3.15%,-1.6,95.3,90.6,0.825,2.48
Cc1ccc(OCCCN(C)C)c(Br)c1,-0.99,-6.73%,-1.22,89.1,87.7,1.03,2.05
CCOC(=O)NCCc1ccc(OC)cc1,-4.17,5.72%,1.36,99.9,95.8,1.83,0.56
Cc1ccccc1-n1c(C)nc2ccccc21,-17.5,-1.88%,-0.13,95.9,93.7,1.79,1.56
Nc1ccc(C(=O)c2ccc3c(c2)OCCO3)cc1N,4.75,6.96%,-6.58,102,97.5,0.375,4.41
Cc1[nH]c2ccccc2c1CCC(N)=O,-0.405,3.01%,-1.34,101,96.2,1.92,3.67
Cc1c(C(=O)N2CCN(CCc3ccccc3)CC2)oc2ccccc12,-0.01,7.52%,-1.75,100,94.7,0.455,1.34
OCCNCCCCCOc1ccc(F)cc1,-1.2,-16.2%,-1.34,96.2,94.5,2.19,0.69
O=C(Nc1ccc2c(c1)OCO2)C(c1ccccc1)N1CCCCC1 (configuration not stated),-3.12,0.37%,-1.69,80.6,93.2,1.16,2.51
Cc1nn(-c2ccc(Cl)cc2)c2sc(C(=O)N3CCN(C(=O)c4ccco4)CC3)cc12,-4.13,-10.7%,-5.55,89.3,82.5,2,2.13
COc1ccc(-n2c(Cc3cccn3C)nnc2SCC(=O)N2CCCC2)cc1,11.1,49.5% (active),-0.77,96.1,98.5,0.04,0.93
O=C(O)CCCC(=O)NCCCc1ccccc1,-6.08,3.99%,-2.85,98.5,89.8,1.02,2.45
Cc1cccc(OCCSc2cc(C)nc(N)n2)c1,-6.16,-8.02%,-1.44,89.1,79.1,-0.215,-2.06
COCCNC(=O)CS(=O)Cc1nc(-c2ccc(Cl)cc2)oc1C (configuration not stated),-6.59,-1.85%,-0.72,94.7,95.1,3.21,0.65
CCN1CCc2c(sc(NC(=O)c3ccc(S(=O)(=O)N4CCOCC4)cc3)c2C(N)=O)C1,-2.02,-1.51%,-2.7,86.8,87.2,1.45,0.16

Structure (SMILES),growth inhibition [1] [%],growth inhibition [2],viability increase [3] [%],viability [4] [%],viability [5] [%],inhibition [6] [%],RAM network inhibition [7] [%]
CCOC(=O)C1=C(C)NC(=O)NC1c1cn(-c2ccccc2)nc1-c1cccs1 (configuration not stated),-10.2,-0.16%,-0.43,75.2,72.2,1.46,3.87
COc1ccc(-c2c(C)oc3cc(O)cc(O)c3c2=O)cc1OC,-12.4,-5.23%,-1.14,109,93.8,1.01,4.79
Cc1ccc(C(=O)COC(=O)c2cnccn2)cc1,-15.1,-10.8%,-1.61,104,97.8,2.19,1.61
COc1ccc(-c2nnc(SCC(=O)NC3CCCCC3)o2)cc1OC,-3.22,1.43%,-2.07,98.5,98.4,1.34,2.65
C=CCc1c(C)nc(SC)nc1Nc1ccc(C(C)=O)cc1,-6.88,-6.6%,-3.83,83.8,87.1,1.53,6.87
COc1ccc2c(C)cc(=O)oc2c1C,2.89,-2.73%,-2.26,102,94.7,1.96,5.35
O=C(c1ccc(CNc2c(N3CCOCC3)c(=O)c2=O)cc1)N1CC=C(c2ccccc2)CC1,-1.62,-7.31%,-0.15,95.3,94.8,2.02,6.56
COc1nc(Nc2ccc(C(C)=O)cc2)nc(OC)n1,0.42,-4.17%,-4.04,99.5,97.9,1.75,6.28
CCOC(=O)N1CCN(C(=O)c2cc3c(-c4ccc(Cl)cc4)nn(C)c3s2)CC1,-5.13,4.77%,-6.02,55.8,49.2,0.47,1.8
Cn1c(=O)n(C)c2cc(S(=O)(=O)O)ccc21,5.19,4.85%,-1.08,97,95,1.38,0.76
COc1ccc(-c2nc(CS(=O)CC(=O)N3CCc4ccccc4C3)c(C)o2)cc1 (configuration not stated),2.66,32.7%,-2.66,85.6,88.8,1.13,3.48
O=C(CSc1nnc(Cn2c(=O)sc3ccccc32)n1-c1ccccc1)NCc1ccco1,-3.11,-1.47%,-4.7,99.5,98.1,1.22,6
CCOC(=O)CNC(=O)c1c2c(nc3ccccc13)CCCC2,-6.83,-1.75%,-5.37,95.4,88.2,2.68,5.74
CC(=O)Oc1cccc(N2C(=O)C3C(C2=O)C2C=CC3C23CC3)c1 (configuration not stated),-8.98,-8.59%,-0.99,96.9,101,0.125,0.63
CC12CCC(C(=O)N3CCCc4ccccc43)(CC1=O)C2(C)C (configuration not stated),-15,-2.7%,-0.39,83.6,87.6,0.94,0.93
CC(C)Oc1ccc(C2CNC(=O)C2)cc1 (configuration not stated),-1.04,0.15%,-0.24,102,103,1.04,0.1
O=C(NCCN1CCOCC1)c1ccc(CS(=O)(=O)c2c(Cl)cccc2Cl)o1,-0.145,5.92%,-0.81,110,105,0.74,0.87
CCOC(=O)N1CCN(C(=O)CSc2nc3c([nH]c4ccccc43)c(=O)n2C)CC1,1.46,-8.89%,-4.86,91.1,82.2,2.34,3.41

# — PubChem BioAssay
